The text below walks through data of ChEMBL document CHEMBL1144710, “epigenetic multiple ligands: mixed histone/protein methyltransferase, acetyltransferase, and class III deacetylase (sirtuin) inhibitors” (J Med Chem, 2008).

Assay [1] deals with U-937. Description: Induction of granulocytic differentiation in human U937 cells assessed as CD11c expression at 5 uM after 30 hrs. The assay is classed as functional. Put shortly:
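U937 cells treated for 30 h, then stained with PE-conjugated CD11c (PE mouse IgG1 as control) for 30 min at 4 °C in the dark and resuspended in PBS with PI (0.25 µg/mL). Read-out is percent CD11c-positive/PI-negative cells, with dead PI-positive cells excluded. Coloured compounds limited the top dose to 5 µM or lower.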

For assay [2], the target named is T1, Histone-lysine N-methyltransferase SETD7 (Homo sapiens) (UniProt Q8WTS6).
T1 sequence (whole entry): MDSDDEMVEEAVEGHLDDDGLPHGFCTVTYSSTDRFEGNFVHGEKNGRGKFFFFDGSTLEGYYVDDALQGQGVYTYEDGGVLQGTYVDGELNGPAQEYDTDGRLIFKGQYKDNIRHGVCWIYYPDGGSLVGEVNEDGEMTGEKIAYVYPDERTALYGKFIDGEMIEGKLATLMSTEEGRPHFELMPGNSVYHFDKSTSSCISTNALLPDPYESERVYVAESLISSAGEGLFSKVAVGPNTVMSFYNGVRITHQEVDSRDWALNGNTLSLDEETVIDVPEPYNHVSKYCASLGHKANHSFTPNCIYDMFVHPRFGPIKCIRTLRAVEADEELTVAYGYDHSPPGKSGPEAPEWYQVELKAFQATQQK
Description: Inhibition of human recombinant SET7 assessed as histone H3 protein methylation at 100 uM. Put shortly:
(§1)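 Recombinant enzymes (0.2 µg) with substrate (0.5 µg: Npl3p for PRMT1, PABP1 for CARM1, histone H3 for SET7), 0.5 µM [3H]AdoMet and 100 µM compound in PBS pH 7.4 with 3.3% v/v DMSO, 90 min at 30 °C. Products separated by 10% SDS-PAGE, transferred to PVDF, detected by fluorography on film overnight.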

Assay [3] addresses RmtA (Emericella nidulans, UniProt Q5VLE3). Description: Inhibition of Aspergillus nidulans RmtA. A digest of the protocol: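 Enzyme was GST-RmtA fusion expressed in E. coli BL21 and glutathione-affinity purified (500 ng), preincubated with compound for 15 min at room temperature. Then 20 µg chicken erythrocyte core histones and 0.55 µCi [3H]AdoMet were added, 30 min at 30 °C. Stopped with 25% TCA, filtered, counted by liquid scintillation.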

For assay [4], the target named is T2, NAD-dependent protein deacetylase sirtuin-2 (Homo sapiens) (UniProt Q8IXJ6).
T2 sequence (whole entry): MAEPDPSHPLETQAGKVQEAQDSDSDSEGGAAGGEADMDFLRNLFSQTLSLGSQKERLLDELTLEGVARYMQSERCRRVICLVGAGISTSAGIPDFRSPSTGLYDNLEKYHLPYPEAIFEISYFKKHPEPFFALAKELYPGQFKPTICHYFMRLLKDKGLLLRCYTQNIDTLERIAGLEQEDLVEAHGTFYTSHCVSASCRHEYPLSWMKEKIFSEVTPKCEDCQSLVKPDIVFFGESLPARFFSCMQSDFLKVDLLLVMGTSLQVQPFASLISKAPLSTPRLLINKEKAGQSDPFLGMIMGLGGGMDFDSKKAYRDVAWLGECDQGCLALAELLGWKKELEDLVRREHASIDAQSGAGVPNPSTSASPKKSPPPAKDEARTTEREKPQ
Description: Inhibition of human SIRT2 at 25 uM. Put shortly:
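Fluorescent two-stage assay. SIRT1 (1 U/well) or SIRT2 (5 U/well) with Fluor de Lys-SIRT1/2 substrate, NAD+ and compound at 25 µM, 37 °C for 2 h. Developer II containing nicotinamide then stopped the reaction and generated signal, read at ex 360/em 460 nm.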

Assay [5] addresses T3, Histone-arginine methyltransferase CARM1 (Homo sapiens) (UniProt Q86X55).
T3 sequence (whole entry): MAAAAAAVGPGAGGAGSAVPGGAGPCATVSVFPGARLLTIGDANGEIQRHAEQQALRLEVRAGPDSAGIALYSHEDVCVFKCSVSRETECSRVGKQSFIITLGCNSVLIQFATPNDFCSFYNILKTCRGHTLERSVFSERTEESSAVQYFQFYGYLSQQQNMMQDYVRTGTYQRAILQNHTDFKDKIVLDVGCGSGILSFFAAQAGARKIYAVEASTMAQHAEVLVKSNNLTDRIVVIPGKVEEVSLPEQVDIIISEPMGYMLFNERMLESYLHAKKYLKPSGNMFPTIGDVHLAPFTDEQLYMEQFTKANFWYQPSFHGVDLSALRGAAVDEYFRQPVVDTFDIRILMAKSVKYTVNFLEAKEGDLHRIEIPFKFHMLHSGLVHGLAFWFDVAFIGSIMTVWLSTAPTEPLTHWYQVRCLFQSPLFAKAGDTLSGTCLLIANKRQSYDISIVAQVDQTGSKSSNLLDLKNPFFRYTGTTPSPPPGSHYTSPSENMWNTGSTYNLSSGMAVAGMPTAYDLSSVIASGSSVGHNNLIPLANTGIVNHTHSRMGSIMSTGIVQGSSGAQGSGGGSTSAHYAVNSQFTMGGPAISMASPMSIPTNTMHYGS
The experiment in a line: Inhibition of human recombinant CARM1 assessed as poly(A) binding protein 1 methylation at 100 uM. A digest of the protocol:
as §1

The target of assay [6] is Protein arginine N-methyltransferase 1 (Homo sapiens) (UniProt Q99873). The experiment in a line: Inhibition of human recombinant PRMT1 assessed as nuclear ribonucleoprotein Npl3p methylation at 100 uM. Put shortly: as §1
Sequence of Protein arginine N-methyltransferase 1 (Homo sapiens) (Q99873 whole entry, looked up): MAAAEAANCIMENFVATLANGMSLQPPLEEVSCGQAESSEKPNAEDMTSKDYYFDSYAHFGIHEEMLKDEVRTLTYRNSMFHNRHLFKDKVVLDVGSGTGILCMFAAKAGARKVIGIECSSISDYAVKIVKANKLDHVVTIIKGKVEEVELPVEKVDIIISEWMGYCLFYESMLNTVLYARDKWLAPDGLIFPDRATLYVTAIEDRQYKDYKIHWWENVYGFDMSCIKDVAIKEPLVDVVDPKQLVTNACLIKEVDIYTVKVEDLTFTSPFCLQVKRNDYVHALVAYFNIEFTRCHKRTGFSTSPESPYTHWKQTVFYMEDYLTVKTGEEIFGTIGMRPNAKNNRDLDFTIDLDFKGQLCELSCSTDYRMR
In assay [7] the test system is U-937. The experiment in a line: Cell cycle arrest in human U937 cells assessed as accumulation at S phase at 25 uM after 30 hrs. Type of assay: functional, cell-based. A digest of the protocol: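 U937 cells in RPMI with 10% fetal calf serum, HEPES and glutamine, kept at 200000 cells/mL; treated at 25 µM for 30 h, then the distribution across cell cycle phases was analysed.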

Assay [8] has as its system U-937. Description: Inhibition of histone H3R17 methylation in human U937 cells at 50 uM after 24 hrs. The assay is classed as functional, cell-based. Put shortly: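 U937 cells treated at 50 µM for 24 h. Histones extracted with Triton buffer, then 0.2 M HCl overnight at 4 °C. 3–10 µg run on 15% SDS-PAGE and immunoblotted with anti-monomethyl-H3K4, monomethyl-H4R3 or dimethyl-H3R17 (1:500, overnight 4 °C), ECL detection. Loading controls: total H4 (H3K4), Ponceau Red (Arg marks).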

Assay [9] has as its system U-937. The experiment in a line: Inhibition of human p300/CBP in U937 cells at 50 uM assessed as histone H3 acetylation. The assay is classed as cell-based. Put shortly: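 Source was U937 nuclear extract (10 µg per assay) as p300/CBP HAT, with histone H3 substrate and compound at 50 µM or DMSO control for 90 min. Acetyl-H3 detected by indirect ELISA, quantified against acetylated H3 peptide standard curves, […].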

Activity calls are given as the source filed them. Unless noted, no cut-off for these calls is given here.

Sequence of RmtA (Q5VLE3 whole entry, the tested form may be a part): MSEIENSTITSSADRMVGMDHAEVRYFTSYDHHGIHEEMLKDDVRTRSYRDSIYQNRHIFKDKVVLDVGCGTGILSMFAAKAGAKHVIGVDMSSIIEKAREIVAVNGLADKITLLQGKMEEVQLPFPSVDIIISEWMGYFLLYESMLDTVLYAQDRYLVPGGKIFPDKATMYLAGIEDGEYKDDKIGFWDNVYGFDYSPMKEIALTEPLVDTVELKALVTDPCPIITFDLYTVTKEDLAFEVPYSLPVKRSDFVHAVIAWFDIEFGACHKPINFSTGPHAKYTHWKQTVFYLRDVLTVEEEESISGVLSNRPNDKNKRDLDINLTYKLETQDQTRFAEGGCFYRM

`O=C1/C(=C/c2cc(Br)c(O)c(Br)c2)COC/C1=C\c1cc(Br)c(O)c(Br)c1`: in assay [1], the Activity is 96.1%. Also, the outcome in [2], in assay [5], in assay [6], in [7] and in assay [8] was Active. The half-maximal inhibitory concentration (IC50) in [3] stood at 29 µM. Besides, the inhibition was determined as 67% in assay [4] and 61% in assay [9].

The term IC50 denotes the concentration needed to halve the response being measured. As a reminder, the inhibition is how much of the control response was suppressed.
